Experimental data: paper PMC4235313 (Chemistry (Weinheim an Der Bergstrasse, Germany), 2013)
pIC50: −log10 of the molar value.

Target: T1, S. aureus PBP2 (Staphylococcus aureus, UniProt Q9R744)
T1 sequence (Q9R744 1-727): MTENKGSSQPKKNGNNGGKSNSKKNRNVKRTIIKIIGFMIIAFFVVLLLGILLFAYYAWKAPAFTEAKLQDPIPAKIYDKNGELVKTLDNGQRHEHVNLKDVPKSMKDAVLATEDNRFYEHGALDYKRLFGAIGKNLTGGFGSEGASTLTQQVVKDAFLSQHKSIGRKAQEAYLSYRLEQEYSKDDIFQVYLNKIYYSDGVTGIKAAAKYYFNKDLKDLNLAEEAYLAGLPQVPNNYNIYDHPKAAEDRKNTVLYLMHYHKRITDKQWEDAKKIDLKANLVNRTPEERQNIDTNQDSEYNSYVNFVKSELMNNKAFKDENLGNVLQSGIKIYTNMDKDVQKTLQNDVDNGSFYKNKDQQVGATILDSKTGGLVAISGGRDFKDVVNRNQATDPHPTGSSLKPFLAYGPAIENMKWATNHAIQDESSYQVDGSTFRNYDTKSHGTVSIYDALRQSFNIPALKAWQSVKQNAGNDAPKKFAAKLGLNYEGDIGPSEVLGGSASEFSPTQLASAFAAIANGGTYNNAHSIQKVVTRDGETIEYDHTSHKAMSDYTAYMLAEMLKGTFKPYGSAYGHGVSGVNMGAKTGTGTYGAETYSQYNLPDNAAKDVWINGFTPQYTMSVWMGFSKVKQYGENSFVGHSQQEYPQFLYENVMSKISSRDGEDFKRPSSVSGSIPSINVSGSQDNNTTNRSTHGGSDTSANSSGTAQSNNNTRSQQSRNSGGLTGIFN
Format: biochemical, Staphylococcus aureus RN4220
Conditions: for suppression of the peptidoglycan polymerization (in words): susceptible (normal lipid II analogue) and resistant (depsi-lipid II analogue) models of the PBP2 reaction, Figure 6
Method in brief: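 N-terminal His6 S. aureus PBP2 (gene from RN4220 genomic DNA), expressed in E. coli BL21(DE3)pLysS, Ni-NTA and gel-filtration purified; 30 μg/mL in 50 mM HEPES pH 7.0, 18 mM MnCl2, 10% DMSO. Test compound series started with 4 μM [14C]-C35-lipid II or [14C]-C35-depsi-lipid II analogue, 30 °C, 4 min; SDS stop; cellulose TLC; phosphorimaging of polymerised product.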

With moenomycin the “suppression of the peptidoglycan polymerization (in words)” value was “suppressed the peptidoglycan polymerization regardless of the use of normal or depsi-lipid II analogues”.

For `CN[C@H](CC(C)C)C(=O)N[C@H]1C(=O)N[C@@H](CC(N)=O)C(=O)N[C@H]2C(=O)N[C@H]3C(=O)N[C@H](C(=O)N[C@H](C(=O)O)c4cc(O)cc(O)c4-c4cc3ccc4O)[C@H](O)c3ccc(c(Cl)c3)Oc3cc2cc(c3O[C@@H]2O[C@H](CO)[C@@H](O)[C@H](O)[C@H]2O[C@H]2C[C@](C)(N)[C@H](O)[C@H](C)O2)Oc2ccc(cc2Cl)[C@H]1O` [vancomycin], the pIC50 was 5.82 and the “suppression of the peptidoglycan polymerization (in words)” value was “suppressed the peptidoglycan polymerization only when normal lipid II analogue was used”.
